Most compounds without a hit are left out; they make up all but 2.6% or so of the library.
b-catenin transl: beta-catenin nuclear translocation modulation; HeLa beta-catenin nuclear translocation, immunofluorescence imaging; nuclear translocation activity, % at 5 µM; actives 0.3% (n = 190,000);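 active = nuclear translocation activity above 50% at 5 µM, with a well cell count of 50 or more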;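 note: per-cell ratio of nuclear to cytoplasmic median beta-catenin stain intensity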
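System: HeLa cells, endogenous beta-catenin; compound dosing: 5 µM primary single dose, 0.1% DMSO, 0.02–20 µM confirmation series; incubation: 24 h compound exposure at 37°C, 5% CO2; signal: beta-catenin immunofluorescence imaging with DAPI; evaluation: % activation, nuclear-to-cytoplasmic median beta-catenin signal ratio per cell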
NPY-Y1 PAM-ag: human NPY-Y1 potentiation or agonism, primary screen | NPY-Y1 expressing cells, potentiator/agonist activation | activation, % at 3.6 µM | actives 0.37% (n = 220,000) | AID 1304; in the data active = activation above about 33%, passing the limit was not always enough;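 note: cells stimulated with NPY at EC10 then isoproterenol at EC100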
Target sequence (P25929 whole entry, looked up): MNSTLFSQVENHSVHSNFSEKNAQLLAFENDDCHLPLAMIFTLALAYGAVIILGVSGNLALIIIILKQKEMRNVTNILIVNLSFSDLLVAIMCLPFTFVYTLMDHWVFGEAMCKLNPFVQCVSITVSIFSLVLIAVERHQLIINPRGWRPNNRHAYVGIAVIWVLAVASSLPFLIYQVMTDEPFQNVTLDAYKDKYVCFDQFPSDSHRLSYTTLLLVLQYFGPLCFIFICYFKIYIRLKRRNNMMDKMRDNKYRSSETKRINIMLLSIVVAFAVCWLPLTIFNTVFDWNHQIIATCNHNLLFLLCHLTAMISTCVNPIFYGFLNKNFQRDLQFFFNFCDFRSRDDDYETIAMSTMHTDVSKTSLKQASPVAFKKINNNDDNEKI
NPY Y2 blocker: blocks the human neuropeptide Y Y2 receptor; AID 793; inhibition, % at 2.7 µM; NPY-Y2 expressing cells, antagonist mode; P49146; actives 0.99% (n = 140,000); in the data active = inhibition above about 17%
Target sequence (P49146 whole entry, looked up): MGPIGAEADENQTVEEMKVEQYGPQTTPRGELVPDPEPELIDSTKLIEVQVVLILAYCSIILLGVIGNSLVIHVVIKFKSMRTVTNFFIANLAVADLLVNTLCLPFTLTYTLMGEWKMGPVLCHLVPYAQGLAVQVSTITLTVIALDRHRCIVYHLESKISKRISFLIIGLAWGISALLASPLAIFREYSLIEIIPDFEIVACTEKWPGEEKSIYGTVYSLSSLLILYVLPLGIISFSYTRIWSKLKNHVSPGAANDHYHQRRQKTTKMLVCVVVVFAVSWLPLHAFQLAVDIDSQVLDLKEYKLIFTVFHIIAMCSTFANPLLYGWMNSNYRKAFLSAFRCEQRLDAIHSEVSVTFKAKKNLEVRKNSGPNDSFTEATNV
NPY2 pot ag: human NPY-Y2 potentiation or agonism, primary screen | cells expressing NPY-Y2, potentiator/agonist read-out | activation, % at 3.6 µM | actives 0.45% (n = 220,000); in the data active = activation above about 27%;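 note: cells stimulated with NPY near EC25 plus isoproterenol at EC100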
NPY-Y1 antag: NPY-Y1 (human) receptor antagonism; actives 1% (n = 200,000); inhibition, % at 3.6 µM; AID 1040; P25929; HEK293-CNG Y1 cells, membrane potential fluorescence; NPY at EC95, then isoproterenol;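 active = inhibition above the campaign mean inhibition of all tested compounds plus 3 SD, cut at about 20% in these data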
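Assay system: HEK293 cells with Y1 receptor plus CNG channel | Probe or stimulus: NPY (25 nM), isoproterenol (1 µM), Ro 20-1724 (25 µM) | Timing: Compound incubation 1 h at room temperature, readout 45 min post-stimulation | Measured by: Membrane-potential fluorescent dye readout | Benchmarks: High control isoproterenol alone, low control NPY with isoproterenol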
MT stabilizer: stabilizes microtubules in HeLa cells | HeLa tubulin immunostaining HCS, 24 h; share of cells brighter than vehicle mean+2SD | % tubulin-high responders, % at 10 µM | actives 0.83% (n = 200,000);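 active = plate Z-score above 3 for both tubulin-high and condensed-nucleus cell shares, with cell loss under 80%, at 10 µM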;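 note: anti alpha tubulin signal scored within the nucleus-defined area of each cell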
Each line names hits and unclear results; the compound was inactive in the other large screens.

N=c1c2c(-c3ccccc3)c(-c3ccccc3)n(Cc3ccco3)c2ncn1CCN1CCOCC1	NPY Y2 blocker 43.3, NPY-Y1 antag 41.9
N#Cc1c(N2CCCCC2)nc(N2CCCCC2)c2c1CCN(Cc1ccccc1)C2	NPY Y2 blocker 25, NPY-Y1 antag 23
C[C@]12CCC(=O)C=C1[C@H](O)C[C@@H]1[C@@H]2[C@@H](O)C[C@@]2(C)[C@H]1CC[C@]2(O)C(=O)CO	NPY-Y1 PAM-ag 117, NPY2 pot ag 101 (no result: b-catenin transl)
Cc1nc(SC(C(=O)c2ccccc2)c2ccccc2)nc2ccccc12 (centres undefined)	none (no result: b-catenin transl)
O=C(O)c1cc(/C=C/c2ccc(N3CCOCC3)c([N+](=O)[O-])c2)nc2ccccc12	NPY-Y1 PAM-ag 53, NPY2 pot ag 78 (no result: NPY Y2 blocker, NPY-Y1 antag, MT stabilizer)
O=C(O)CNC(=O)CC1S/C(=N/N=C2\CSC(=O)N2)NC1=O (centres undefined)	none (no result: NPY Y2 blocker)
N#CCCN1CCN(S(=O)(=O)c2ccc(S(=O)(=O)NC3CCCC3)cc2)CC1	none
CCC1=Nc2cc(C(=O)NCCCOC)ccc2Sc2ccccc21	MT stabilizer 25 (no result: b-catenin transl)
COC(=O)c1ccccc1NC(=O)CN1C(=O)C2CCCN2c2ncc(Cl)cc21 (centres undefined)	none
Cn1ncc2c(NCc3ccccc3)ncnc21	none
CC(C)N1CCC(N2CCN(CCCn3cccn3)CC2CCO)CC1 (centres undefined)	none (no result: NPY Y2 blocker)
O=C(Nc1cnccn1)Nc1cccc(Cl)c1Cl	none (no result: NPY Y2 blocker)
Cc1nc(N2CCOCC2)c2c(C)c(C(=O)Nc3ccccc3C(F)(F)F)sc2n1	NPY-Y1 antag 20 (no result: NPY Y2 blocker)
CCOC(=O)N/N=C/c1c(C)nn(-c2cccc(C(F)(F)F)c2)c1Cl	MT stabilizer 23.8
COc1ccc(OC)c(-c2[nH]nc3c2C(c2ccco2)C(C#N)=C(N)O3)c1 (centres undefined)	NPY Y2 blocker 28.2, NPY-Y1 antag 48.1
Cc1cccc2c1NC(=O)C2(c1ccc(O)cc1)c1ccc(O)cc1	NPY Y2 blocker 114, NPY-Y1 antag 116
COC(=O)C1=CN(Cc2ccc(OC)cc2)C=C(C(=O)OC)C1c1ccsc1	none (no result: NPY Y2 blocker)
CCOC(=O)c1c(C)c(C(=O)Nc2cc(F)ccc2F)c(C)n1C	MT stabilizer 13
COc1ccc(CCNCC(O)COc2cccc(Br)c2)cc1OC (centres undefined)	NPY-Y1 PAM-ag 105, NPY2 pot ag 82 (no result: NPY Y2 blocker, NPY-Y1 antag, MT stabilizer)
COc1ccc(C2CC(c3cccs3)=Nc3ccccc3S2)cc1 (centres undefined)	MT stabilizer 21
CCCCC1(C(=O)OCC)CC(CSC(=N)N)OC1=O (centres undefined)	none (no result: NPY Y2 blocker)
Cc1cc(C)nc(NC(=NCCc2c[nH]c3ccccc23)NC(=O)Nc2cccc([N+](=O)[O-])c2)n1	none
CCOC(=O)C1=C(C)NC(=O)NC1c1ccsc1 (centres undefined)	NPY-Y1 PAM-ag 111, NPY2 pot ag 40 (no result: b-catenin transl)
Cc1ccc(NC(=O)c2c(C)nn(-c3ccccc3)c2Cl)c(C)c1	none
Cc1ccc(S(=O)(=O)N2CCN(C)CC2)cc1-c1nnc2c3ccccc3c(C)nn12	NPY Y2 blocker 40, NPY-Y1 antag 37
c1ccc(-n2cnc3cc(NCc4cccs4)ccc32)cc1	MT stabilizer 41
COc1ccc(-c2nnc(SCC(=O)Nc3ncc(C)s3)n2-c2ccccc2)cc1OC	MT stabilizer 58
CC(C)c1ccccc1NC(=O)c1cccc(NC(=O)c2ccccc2)c1	none
CCCCN(C(=O)c1cc2ccccc2o1)c1c(N)n(CCC)c(=O)[nH]c1=O	none
CCC(CC)NCC(O)COc1ccc(Br)cc1 (centres undefined)	none (no result: NPY Y2 blocker)
CC(=O)Nc1ccccc1NC(=O)c1ccccc1	none (no result: NPY Y2 blocker)
CCN(CC)S(=O)(=O)c1ccc2[nH]cc(C(=O)NCCN3CCCCC3C)c(=O)c2c1 (centres undefined)	none
COc1cc(C(=O)N2CCN(c3cccc(C)c3C)CC2)cc(OC)c1OC	b-catenin transl 64.0
Cc1ccc(C2CC(c3ccccc3)=NN2C(=S)Nc2ccccc2)o1 (centres undefined)	MT stabilizer 49.7 (no result: b-catenin transl)
CCn1c(SCC(=O)N2CCN(c3ccc(F)cc3)CC2)nc2ccccc2c1=O	none
CCOC(=O)C(C)Sc1ncc(OC)c(Sc2ccc(Cl)cc2)n1 (centres undefined)	none (no result: b-catenin transl)
O=C(Nc1nc2ccccc2n1CCOc1ccc(Cl)cc1)c1ccco1	NPY Y2 blocker 31.4, NPY-Y1 antag 24.1
Cc1cc(C(C)(C)C)oc1C(=O)N(CC(=O)NC1CCCC1)Cc1ccccc1	none
COc1ccc(C2C(C#N)=C(N)Oc3c2ccc2cccnc32)cc1OC (centres undefined)	b-catenin transl 61, MT stabilizer 16 (no result: NPY Y2 blocker)
COc1ccc(-n2c(C)cc(C(=O)CN3C(=O)c4ccccc4C3=O)c2C)cc1	none
COC(=O)C1=C(C)NC2=C(C(=O)CC(c3cccs3)C2)C1c1ccsc1 (centres undefined)	MT stabilizer 26.3
CCOC(=O)c1cc(C#N)c(Oc2ccccc2)nc1-c1ccccc1	none
COc1ccccc1/C=C/C(=O)Nc1ccc2c(c1)OCCO2	b-catenin transl 72.8, MT stabilizer 24.4
COc1cccc(NC(=O)CN(C)C(=O)COc2ccc3ccccc3c2)c1	none
CC1CCN(C2=C(NS(=O)(=O)c3ccccc3)C(=O)c3ccccc3C2=O)CC1	NPY-Y1 PAM-ag 95, NPY2 pot ag 78 (no result: NPY Y2 blocker, NPY-Y1 antag, MT stabilizer)
COc1cc2nc(SCc3c(C)noc3C)n(CCC3=CCCCC3)c(=O)c2cc1OC	MT stabilizer 38.4
Cc1cc2ncn(-c3ncnc4sc(C)c(C)c34)c2cc1C	none
Cc1ccc(N=C2NC(=O)/C(=C/c3cccn3C)S2)cc1	b-catenin transl 65 (no result: NPY Y2 blocker, NPY-Y1 antag, MT stabilizer)
COCCn1c(N)c(C(=O)NCC2CCCO2)c2nc3ccccc3nc21 (centres undefined)	none
COc1cc(/C=N/Nc2snc(SC)c2C#N)ccc1O	MT stabilizer 49
C=CCNc1nc(-c2ccccc2)c(C(=O)OCC)cc1C#N	MT stabilizer 33
Nc1nc(N)nc(COc2ccccc2)n1	none (no result: NPY Y2 blocker)
N#CC1=C(N)Oc2cc(N)ccc2C1c1ccc(F)cc1 (centres undefined)	none
CC(=O)NC1C(=O)N=C(SCC(=O)Nc2ccc(C(F)(F)F)cc2Cl)NC1=O (centres undefined)	none (no result: NPY Y2 blocker)
COCC(=O)Nc1nc2ccccc2s1	NPY-Y1 PAM-ag 108.3, NPY2 pot ag 63.7
Cc1ccc(C)c(Nc2c([N+](=O)[O-])c(=O)oc3ccccc23)c1	none (no result: NPY Y2 blocker, NPY-Y1 antag, MT stabilizer)
COC(=O)c1nnn(-c2nonc2N)c1CN1CCc2ccccc21	MT stabilizer 36
Cc1cccc(Cc2c(C)nc3nc(SCC(=O)NCc4ccco4)nn3c2C)c1	MT stabilizer 20.5
COC(=O)c1[nH]c2c(c1C)C(=O)CC(c1ccccc1)C2 (centres undefined)	b-catenin transl 56
Cc1cccc(N2CCN(C(=O)c3ccc4ncsc4c3)CC2)c1C	b-catenin transl 150.1, MT stabilizer 43.4
